Laboratory results as given in PubChem BioAssay.
Active and inactive are the calls of the source.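 How the source made its calls, unless noted: active means potentiation averaged over duplicate wells exceeding buffer-only control mean by more than 3 SD; inactive means the rest.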

molecular target: Potassium voltage-gated channel subfamily KQT member 1 (Homo sapiens) (UniProt P51787); test: KCNQ1 potassium channel potentiators, confirmation, FluxOR thallium flux, CHO cells, duplicates (AID 493007); conditions: KCNQ1 cell line, FluxOR thallium flux fluorescence, at 10 µM; hits give high values, % of reference activator effect, buffer zero;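 on outcome: cells depolarized by a potassium plus thallium sulfate stimulus after compound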;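 on potentiation: 0% = buffer-only wells and 100% = R-L3 activator control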
Method in brief: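 Assay system: CHO cells carrying KCNQ1 | Controls: Buffer and R-L3 controls | Schedule: FluxOR dye loading 90 min, compound exposure 20 min, room temperature | Read-out: Baseline-normalized fluorescence change, percent of buffer-to-R-L3 range | Replicates: Each compound tested in duplicate | Technique: Kinetic thallium influx fluorescence with FluxOR dye, 10 s baseline, 110 s post-stimulus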

Potassium voltage-gated channel subfamily KQT member 1 (Homo sapiens), sequence (P51787 whole entry, looked up): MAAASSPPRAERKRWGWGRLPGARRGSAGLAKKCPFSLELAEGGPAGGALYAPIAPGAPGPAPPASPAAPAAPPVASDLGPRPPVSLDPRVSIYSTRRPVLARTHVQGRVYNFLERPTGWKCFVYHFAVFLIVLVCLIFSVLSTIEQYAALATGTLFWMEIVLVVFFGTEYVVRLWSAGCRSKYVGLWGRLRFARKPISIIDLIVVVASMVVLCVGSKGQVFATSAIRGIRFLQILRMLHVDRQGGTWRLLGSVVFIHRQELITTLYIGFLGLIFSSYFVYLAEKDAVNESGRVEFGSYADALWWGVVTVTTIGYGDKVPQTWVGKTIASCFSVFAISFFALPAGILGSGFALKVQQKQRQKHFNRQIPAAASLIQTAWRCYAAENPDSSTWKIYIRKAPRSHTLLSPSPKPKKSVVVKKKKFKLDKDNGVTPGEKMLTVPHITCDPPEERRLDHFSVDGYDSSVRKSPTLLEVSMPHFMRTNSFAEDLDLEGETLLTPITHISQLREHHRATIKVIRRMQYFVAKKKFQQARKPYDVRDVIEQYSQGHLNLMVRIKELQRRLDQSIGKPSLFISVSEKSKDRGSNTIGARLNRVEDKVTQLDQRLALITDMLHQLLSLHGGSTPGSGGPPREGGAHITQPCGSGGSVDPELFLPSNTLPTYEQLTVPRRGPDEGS

SMILES | outcome | potentiation
Cc1cc(SCNC(=O)c2ccccc2)ncn1 | inactive | –
c1ccc2c(c1)OCC(CNc1ncnc3nc[nH]c13)O2 (stereo not drawn) | – | 46% (active)
CCN(C(=O)COC(=O)c1ccccc1Nc1cccc(C)c1C)C1CCS(=O)(=O)C1 (stereo not drawn) | inactive | –
CCOC(=O)Cc1csc(NC(=S)NC(=O)C(C)(C)C)n1 | inactive | –
C/C(=N\NC(=S)Nc1cccc(C)c1)c1cc2ccccc2o1 | – | 60% (active)
CC(=O)/C=C1/C(=O)Nc2ccccc21 | – | 63.5% (active)
CC(=O)N1CCN=C1SCc1ccc(F)cc1 | – | 120% (active)
CNC(C)C#Cc1ccc2sc3cccc(OC)c3c(=O)c2c1 (stereo not drawn) | inactive | –
CCOC(=O)c1c(C)[nH]c(=S)c(C#N)c1-c1ccc(Cl)cc1 | – | 34.5% (active)
COc1cc(S(=O)(=O)Nc2cccnc2)ccc1Cl | – | 64% (active)
CCN(CC)S(=O)(=O)c1cccc(C(=O)N[C@H](C(=O)NNC(=O)c2ccccc2)C(C)C)c1 | inactive | –
S=c1[nH]nc(CSc2nc3ccccc3s2)n1C1CCCCC1 | – | 31% (active)
Cc1ccc(CN2C(=O)CC(Nc3ccc(N4CCOCC4)cc3)C2=O)cc1 (stereo not drawn) | inactive | –
COc1ccc2nc(N=Nc3ccc(O)c4ccccc34)sc2c1 | – | 83.5% (active)
CCOC(=O)NC(=S)Nc1ccc(C(C)(C)C)cc1 | – | 20% (active)
S=c1nc(C2CC2)[nH]c2ccccc12 | – | 83.5% (active)
Cc1nc2ccccn2c1C(=O)N/N=C/c1ccccc1 | inactive | –
Nc1ccccc1OCCOCCOc1ccccc1N | inactive | –
CCN(CC)CCn1c(OC)cc(=O)[nH]c1=O | inactive | –
CC(C)(C)c1ccc2c(c1)OC(C(=O)N/N=C\c1ccccn1)CO2 (stereo not drawn) | inactive | –

SMILES | outcome | potentiation
Cc1cccc(CC2CC(=O)N(c3ccc(C)cc3Br)C2=O)c1 (stereo not drawn) | inactive | –
O=C(CSc1nc2cc(Cl)ccc2s1)c1cc2ccccc2o1 | inactive | –
Cc1ccc(C)c(SCC(=O)NC(=O)Nc2ccc3c(c2)OCCO3)c1 | inactive | –
NC(N)=N/N=C/c1ccccc1OC(F)F | inactive | –
O=C(CCOc1ccccc1)Nc1ccnn1C1CCN(Cc2ccc(CO)o2)CC1 | inactive | –
CC(=O)N[C@H]1[C@H](OC2CCCCC2)O[C@H](COC(C)=O)[C@@H](OC(C)=O)[C@@H]1OC(C)=O | inactive | –
CCOc1ccccc1C1c2[nH]c3ccccc3c2C[C@H]2C(=O)N(C3CC3)CC(=O)N12 (stereo partly drawn) | inactive | –
Cc1ccc(C)c(NC(=S)NNC(=O)c2cc3c(s2)CCC(C)C3)c1 (stereo not drawn) | – | 48.5% (active)
COc1ccccc1C(=O)NNC(=O)C(=O)NC1CCCCC1 | – | 67.5% (active)
COc1ccc(-c2oc3ccccc3c(=O)c2OC(C)=O)cc1 | inactive | –
COC(=O)COc1ccc(-c2ccccc2)cc1C=O | – | 34.5% (active)
CCOC(=O)c1cc2c(=O)n3ccccc3nc2n(CCCOC)c1=NC(=O)c1ccncc1 | inactive | –
COc1ccc(CCN(C)C(=O)CSc2nnc(-c3ccco3)o2)cc1OC | inactive | –
CCC(C)n1c(=S)[nH]c2c(sc3ccc([N+](=O)[O-])cc32)c1=O (stereo not drawn) | – | 342% (active)
S=c1[nH]cc(Cc2ccccc2)s1 | – | 28.5% (active)
CCOC(=O)Cn1c(=S)[nH]c2c(oc3ccc(Cl)cc32)c1=O | – | 36% (active)
CCC(O)(CC)C(=O)NN(C(=O)CCl)c1ccccc1 | inactive | –
CCOc1ccc(-n2cc(-c3ccccc3)c3c(=S)nc[nH]c32)cc1 | – | 192% (active)
CC1CCN(c2ncnc3ccccc23)CC1 | inactive | –

molecular target: Potassium voltage-gated channel subfamily KQT member 2 (Rattus norvegicus) (UniProt O88943); test: rat KCNQ2 channel potentiation, selectivity assay for KCNQ1 potentiator project, KCNQ2-CHO-K1 cells (AID 493009;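 active means mean duplicate potentiation above the buffer control mean plus 5 SD of buffer wells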;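 further: assay conditions were tuned for KCNQ1 rather than KCNQ2 modulators; signal is max minus min fluorescence divided by baseline after thallium stimulus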); conditions: FluxOR thallium flux fluorescence, at 10 µM; hits give high values, scaled: buffer 0, activator control 100
Sequence (O88943 whole entry, looked up): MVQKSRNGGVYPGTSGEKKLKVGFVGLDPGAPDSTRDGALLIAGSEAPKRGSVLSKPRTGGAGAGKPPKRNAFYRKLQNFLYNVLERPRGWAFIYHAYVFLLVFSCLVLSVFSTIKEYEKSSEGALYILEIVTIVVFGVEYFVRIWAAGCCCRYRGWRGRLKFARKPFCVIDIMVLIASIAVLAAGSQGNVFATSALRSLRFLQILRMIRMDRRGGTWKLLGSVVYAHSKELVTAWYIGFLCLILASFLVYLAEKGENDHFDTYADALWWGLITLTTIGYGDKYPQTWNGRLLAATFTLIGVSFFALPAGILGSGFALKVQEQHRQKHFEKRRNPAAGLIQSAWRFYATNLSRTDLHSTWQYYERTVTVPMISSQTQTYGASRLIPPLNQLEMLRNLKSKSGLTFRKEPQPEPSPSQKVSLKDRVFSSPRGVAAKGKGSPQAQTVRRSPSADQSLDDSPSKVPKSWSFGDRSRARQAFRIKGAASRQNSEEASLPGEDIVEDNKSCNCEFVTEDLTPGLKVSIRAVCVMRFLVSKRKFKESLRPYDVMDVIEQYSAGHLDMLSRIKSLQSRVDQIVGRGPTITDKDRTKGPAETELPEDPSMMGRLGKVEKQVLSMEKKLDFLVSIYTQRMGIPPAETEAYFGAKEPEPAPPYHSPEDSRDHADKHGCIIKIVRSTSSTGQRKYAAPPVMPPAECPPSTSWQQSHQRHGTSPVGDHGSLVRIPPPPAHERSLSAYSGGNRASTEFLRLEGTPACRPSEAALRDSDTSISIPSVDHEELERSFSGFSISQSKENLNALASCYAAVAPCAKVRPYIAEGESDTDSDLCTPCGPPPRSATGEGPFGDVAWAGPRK

SMILES | outcome | potentiation
Cc1cc(SCNC(=O)c2ccccc2)ncn1 | inactive | –
c1ccc2c(c1)OCC(CNc1ncnc3nc[nH]c13)O2 (stereo not drawn) | – | 194% (active)
CCN(C(=O)COC(=O)c1ccccc1Nc1cccc(C)c1C)C1CCS(=O)(=O)C1 (stereo not drawn) | inactive | –
CCOC(=O)Cc1csc(NC(=S)NC(=O)C(C)(C)C)n1 | inactive | –
C/C(=N\NC(=S)Nc1cccc(C)c1)c1cc2ccccc2o1 | – | 172% (active)
CC(=O)/C=C1/C(=O)Nc2ccccc21 | – | 188% (active)
CC(=O)N1CCN=C1SCc1ccc(F)cc1 | – | 329% (active)
CNC(C)C#Cc1ccc2sc3cccc(OC)c3c(=O)c2c1 (stereo not drawn) | inactive | –
CCOC(=O)c1c(C)[nH]c(=S)c(C#N)c1-c1ccc(Cl)cc1 | – | 170% (active)
COc1cc(S(=O)(=O)Nc2cccnc2)ccc1Cl | – | 212% (active)
CCN(CC)S(=O)(=O)c1cccc(C(=O)N[C@H](C(=O)NNC(=O)c2ccccc2)C(C)C)c1 | inactive | –
S=c1[nH]nc(CSc2nc3ccccc3s2)n1C1CCCCC1 | – | 147% (active)
Cc1ccc(CN2C(=O)CC(Nc3ccc(N4CCOCC4)cc3)C2=O)cc1 (stereo not drawn) | inactive | –
COc1ccc2nc(N=Nc3ccc(O)c4ccccc34)sc2c1 | – | 188% (active)
CCOC(=O)NC(=S)Nc1ccc(C(C)(C)C)cc1 | inactive | –
S=c1nc(C2CC2)[nH]c2ccccc12 | – | 351% (active)
Cc1nc2ccccn2c1C(=O)N/N=C/c1ccccc1 | inactive | –
Nc1ccccc1OCCOCCOc1ccccc1N | inactive | –
CCN(CC)CCn1c(OC)cc(=O)[nH]c1=O | inactive | –
CC(C)(C)c1ccc2c(c1)OC(C(=O)N/N=C\c1ccccn1)CO2 (stereo not drawn) | inactive | –

SMILES | outcome | potentiation
Cc1cccc(CC2CC(=O)N(c3ccc(C)cc3Br)C2=O)c1 (stereo not drawn) | inactive | –
O=C(CSc1nc2cc(Cl)ccc2s1)c1cc2ccccc2o1 | inactive | –
Cc1ccc(C)c(SCC(=O)NC(=O)Nc2ccc3c(c2)OCCO3)c1 | inactive | –
NC(N)=N/N=C/c1ccccc1OC(F)F | inactive | –
O=C(CCOc1ccccc1)Nc1ccnn1C1CCN(Cc2ccc(CO)o2)CC1 | inactive | –
CC(=O)N[C@H]1[C@H](OC2CCCCC2)O[C@H](COC(C)=O)[C@@H](OC(C)=O)[C@@H]1OC(C)=O | inactive | –
CCOc1ccccc1C1c2[nH]c3ccccc3c2C[C@H]2C(=O)N(C3CC3)CC(=O)N12 (stereo partly drawn) | inactive | –
Cc1ccc(C)c(NC(=S)NNC(=O)c2cc3c(s2)CCC(C)C3)c1 (stereo not drawn) | – | 237% (active)
COc1ccccc1C(=O)NNC(=O)C(=O)NC1CCCCC1 | – | 262% (active)
COc1ccc(-c2oc3ccccc3c(=O)c2OC(C)=O)cc1 | – | 161% (active)
COC(=O)COc1ccc(-c2ccccc2)cc1C=O | – | 216% (active)
CCOC(=O)c1cc2c(=O)n3ccccc3nc2n(CCCOC)c1=NC(=O)c1ccncc1 | inactive | –
COc1ccc(CCN(C)C(=O)CSc2nnc(-c3ccco3)o2)cc1OC | inactive | –
CCC(C)n1c(=S)[nH]c2c(sc3ccc([N+](=O)[O-])cc32)c1=O (stereo not drawn) | – | 709% (active)
S=c1[nH]cc(Cc2ccccc2)s1 | – | 216% (active)
CCOC(=O)Cn1c(=S)[nH]c2c(oc3ccc(Cl)cc32)c1=O | – | 218% (active)
CCC(O)(CC)C(=O)NN(C(=O)CCl)c1ccccc1 | inactive | –
CCOc1ccc(-n2cc(-c3ccccc3)c3c(=S)nc[nH]c32)cc1 | – | 389% (active)
CC1CCN(c2ncnc3ccccc23)CC1 | inactive | –
